# Bioassay records deposited in PubChem by several laboratories.
# Rad51 HR inh: human RAD51 strand exchange inhibitors, primary screen, biochemical, fluorescence. AID 1385, 2008. 0.085% of 200,000 active. inhibition, % at 10 µM. hRad51 DNA strand exchange, fluorescence dequenching;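 active means inhibition above 40% at the single screening dose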;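 further: 0% = DMSO control wells and 100% = blanks with heterologous ssDNA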
# Target sequence (Q06609 whole entry, looked up): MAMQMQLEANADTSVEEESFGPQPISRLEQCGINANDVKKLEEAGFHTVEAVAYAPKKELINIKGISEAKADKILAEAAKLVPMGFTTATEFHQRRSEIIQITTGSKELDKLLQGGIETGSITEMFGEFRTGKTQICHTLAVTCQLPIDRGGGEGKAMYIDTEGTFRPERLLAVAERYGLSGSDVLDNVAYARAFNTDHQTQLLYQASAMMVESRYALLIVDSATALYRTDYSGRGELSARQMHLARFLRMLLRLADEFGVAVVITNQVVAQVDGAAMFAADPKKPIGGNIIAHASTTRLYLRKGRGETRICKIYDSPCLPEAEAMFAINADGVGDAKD
#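 System: human Rad51 nucleoprotein filaments preassembled on unlabelled ssDNA. Reagent: labelled 47-mer dsDNA for strand exchange. Schedule: 30-min compound preincubation and 15-min exchange, both room temperature. Measured by: FRET fluorescence dequenching, excitation 485 nm, emission 520 nm. Read-out: Fluorescence-based percent inhibition, control- and blank-normalised. Benchmarks: plate controls and plate blanks.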
# DNA FID counter: compounds displacing fluorescent DNA intercalator, primary screen, artefact control for HCV NS3 helicase inhibitor project, biochemical, FID fluorescence. 0.17% of 290,000 active. AID 1845, 2009. DNA fluorescent intercalator displacement. inhibition, % at 7.9 µM; in the data active means inhibition above about 37%;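 further: 0% = vehicle and 100% = reference compound; higher means more ethidium bromide displaced from hairpin DNA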
# Wee1 degr inh: Wee1 degradation inhibitors, primary screen, cell-based, HeLa, Wee1K328M-luciferase, luminescence; Wee1-like protein kinase (Homo sapiens), P30291; HeLa Luc-Wee1K328M stability; 100% = proteasome inhibitor MG132 effect; reporter increase, % at 5 µM; 1.2% of 220,000 active;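 active means activation above the mean of all tested compounds plus 3 SD, set per screening run, cut at about 8.8% in these data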;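 further: cells exposed to compound for 20 h before luminescence read; 0% = DMSO alone and 100% = MG132 at 30 µM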
# RBBP9 inhibitor: human RBBP9 inhibitors, primary screen, biochemical, fluorescence polarization, FP-Rh probe, HTS. Serine hydrolase RBBP9 (Homo sapiens), O75884. recombinant RBBP9. inhibition, % at 7.94 µM. 0.2% of 220,000 active;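 active means inhibition above the campaign mean of all tested compounds plus 3 SD, cut at about 14% in these data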;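 further: plate controls were DMSO wells with RBBP9 for no effect and wells lacking RBBP9 protein for full effect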
# Target sequence (O75884 whole entry, looked up): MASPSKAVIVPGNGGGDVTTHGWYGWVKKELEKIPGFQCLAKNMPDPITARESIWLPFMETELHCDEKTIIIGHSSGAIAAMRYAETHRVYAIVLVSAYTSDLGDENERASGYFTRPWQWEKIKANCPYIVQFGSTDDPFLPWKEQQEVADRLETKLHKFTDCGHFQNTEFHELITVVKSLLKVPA
#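 System: RBBP9 protein | Quantity: 2.5 µM RBBP9 dispensing solution, before mixing | Reagent: FP-Rh probe, 375 nM dispensing solution | Timing: Enzyme-compound preincubation 30 min, then probe labeling 45 min, 25 °C | Measured by: Fluorescence polarization | Read-out: % inhibition | Replication: One well per compound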
# * = called active by the depositor; nt = not tested or not shown. This is a sample that favours compounds with a hit; in the whole collection about 1.2% have one here.
SMILES,Rad51 HR inh,DNA FID counter,Wee1 degr inh,RBBP9 inhibitor
CC(C)CCNC(=O)NC(=O)COC(=O)/C=C/c1cnc2ccccc2n1,nt,-1.9,2.7,-1.6
Cn1c(CCN2CCOCC2)nc2cc(NC(=O)COc3ccccc3)ccc21,-4.0,-5.6,9.1*,-7.2
O=Cc1cn(-c2ccccc2)nc1-c1ccc2c(c1)OCCO2,-1.2,-0.5,9.2*,-3.0
CN(CC1CCOCC1)C(=O)CC1C(=O)NCCN1Cc1ccc(-c2ccccc2)cc1 (configuration not stated),-11.1,-25.7,9.1*,-3.0
CSc1nc2n(n1)C(C)C1=C(CCCC1=O)N2 (configuration not stated),8.0,0.3,9.2*,-6.6
CCOC(=O)c1c(C)[nH]c(C)c1C(=O)CN1C(=O)NC(CC(C)C)C1=O (configuration not stated),-2.0,-12.1,9.4*,-1.4
CC(C)(C)C1C/C(=C/c2ccccn2)C(=O)/C(=C/c2ccccn2)C1 (configuration not stated),-8.6,-5.5,4.4,-5.7
CCOC(=O)c1c(CSc2ccccc2)n(C)c2cc(Br)c(OC)c(O)c12,nt,-7.8,nt,nt
CCN(CC)CCCNc1nc2cc(OC)c(OC)cc2c2nc(-c3cccnc3)nn12,39.3,24.3,0.4,-9.8
O=C(NN1C(=O)c2ccccc2NC1c1ccoc1)c1ccccc1 (configuration not stated),47.8*,-3.0,2.9,-7.6
COC(=O)c1ccc2c(CCO)c[nH]c2c1,nt,-3.8,nt,nt
CC(Sc1nc2ccccc2s1)C(=O)c1c(N)n(C)c(=O)n(C)c1=O (configuration not stated),-2.1,-9.5,-0.6,-3.9
Cc1ccnc(NC(=O)Nc2ccc(Br)cc2Cl)c1,-1.4,-0.6,9.5*,3.5
CCOC(=O)c1c(C)[nH]c(C)c1C(=O)CN1C(=O)NC2(CCC(C)CC2)C1=O (configuration not stated),10.9,-15.1,-1.9,3.8
CN1C(=O)C(C)(C)c2cc(S(=O)(=O)NCc3ccc(C(=O)NCc4ccco4)cc3)ccc21,nt,-32.0,nt,nt
Cc1[nH]c2ccccc2c1C(=O)CSC(=S)N1CCN(C)CC1,-26.1,2.0,2.2,-2.6
Cc1c(-c2cc(C(=O)O)c3ccccc3n2)cnn1C,1.9,-6.4,2.0,-2.8
CCOC(=O)N1CCN(c2ccccc2OC)CC1,11.6,-4.9,9.6*,-2.5
C=CCN(CC=C)CCOc1cc(C)ccc1[N+](=O)[O-],41.5*,7.1,4.5,0.0
CCOC(=O)C1(CCc2ccccc2)CCN(C(=O)c2cccc(C)n2)CC1,nt,-30.1,10.7*,-7.1
CCO[C@@H]1OC(C(=O)Nc2ccccc2)=C[C@H](c2coc3ccccc3c2=O)[C@H]1CCCO,-7.4,-38.4,0.4,-8.2
O=C(/C=C/c1ccccc1Cl)Nc1ccccc1,13.4,-3.6,9.3*,-5.2
CCOc1ccc(CN(CCO)CCO)cc1[N+](=O)[O-],1.5,1.5,9.0*,-0.7
CN1C2CCC1CC(NC(=O)CSc1ccc(C(C)(C)C)cc1)C2 (configuration not stated),2.1,18.0,9.6*,-9.2
Cc1nn(C(C)C(=O)NCCN2CCCC2)c(=O)c2c1sc1ccccc12 (configuration not stated),nt,-4.6,nt,nt
SMILES,Rad51 HR inh,DNA FID counter,Wee1 degr inh,RBBP9 inhibitor
NC(=O)c1sc2nc(-c3cccnc3)ccc2c1N,-17.1,-15.7,-3.7,-14.2
CCCCCN1CC(O)=C(c2nc3ccccc3[nH]2)C1=N,-12.7,1.8,10.1*,-0.7
O=C(/C=C/Nc1ccc(F)c(F)c1)c1ccc(Br)cc1,20.7,-5.6,-1.0,-9.3
O=C(CS(=O)(=O)Cc1ccccc1)Nc1ccc2c(c1)OCO2,8.4,-8.7,10.5*,-3.5
Cc1[nH]n2c(=O)cc(C(C)C)nc2c1-c1ccccc1,nt,-3.2,-0.7,3.3
Cc1cccc(C(=O)Nc2cccc(Br)c2)c1[N+](=O)[O-],nt,12.8,-1.2,-10.6
O=C(COc1ccc([N+](=O)[O-])cc1)NCc1cccnc1,nt,-0.1,9.2*,-2.7
CCN(CC)CCCN(Cc1cc2cc(OC)c(OC)cc2[nH]c1=O)C(=O)Nc1ccccc1,-2.7,11.2,9.9*,-0.9
C#CCOCCOCCOCCNc1nc(N2CCN(C(=O)[C@H](CCC(=O)O)n3cc(C(N)CO)nn3)CC2)nc(N2CCN(C(=O)[C@H](Cc3cc4ccccc4[nH]3)n3cc(C(N)[C@H](C)CC)nn3)CC2)n1 (some centres not stated),0.3,17.7,2.4,1.4
CC1(C)CC2CC(C)(CN2Cc2c(O)ccc3ccccc23)C1 (configuration not stated),14.1,-3.7,-3.5,1.5
C#CCOCCOCCOCCNc1nc(N2CCOCC2)nc(N2CCN(C(=O)[C@H](CCCCN)n3cc([C@@H](N)CC(C)C)nn3)CC2)n1,0.5,34.2,-2.9,3.9
CCCCCC(=O)Nc1cccc2ccccc12,43.0*,-4.2,3.2,-4.5
Cc1ccc(Nc2nnc(-c3ccccc3N)o2)cc1C,7.7,-9.6,0.8,0.3
CCN1CCCC1CNC(=O)C1CCN(C(=O)c2cc3sccc3n2Cc2ccc(F)cc2)CC1 (configuration not stated),-3.8,14.3,11.8*,0.2
COc1ccc(C)c2sc(N(CCCN(C)C)C(=O)c3ccc(S(=O)(=O)N(C)C)cc3)nc12,47.4*,12.2,5.7,-10.7
CCC(c1nnnn1C(C)(C)C)N1CCN(c2cc(Cl)ccc2C)CC1 (configuration not stated),16.0,-4.8,-2.1,-7.0
COc1ccc(CCN2CCCn3c2nc2c3c(=O)n(C)c(=O)n2C)cc1OC,nt,-25.2,nt,nt
COc1ccc(NC(=S)N2CCc3ccccc32)cc1OC,nt,-8.5,nt,nt
O=C(c1ccco1)N1N=C2CCCCCC2C1(O)C(F)(F)F (configuration not stated),1.2,-9.9,10.6*,-6.6
O=C(N/N=C/c1ccc([N+](=O)[O-])cc1)c1ccc(COc2ccccc2-c2ccccc2)cc1,-9.7,-1.0,-1.4,-8.1
COc1ccc(OC)c(Nc2nc(NCCO)c3ccccc3n2)c1,nt,37.7*,nt,nt
O=C(NC1CCCC1)c1ncn[nH]1,4.7,1.8,0.4,-9.3
c1ccc(-c2nc(NCCCn3ccnc3)c3ccccc3n2)cc1,2.9,66.3*,2.0,-9.3
CSc1ccc(S(=O)(=O)Nc2ccc(S(=O)(=O)Nc3ccc(C)cc3)cc2)cc1,4.7,-12.2,4.8,-4.1
O=c1[nH]c(N/N=C/c2ccccc2)nc2ccccc12,-3.1,-1.6,10.5*,-4.8
SMILES,Rad51 HR inh,DNA FID counter,Wee1 degr inh,RBBP9 inhibitor
O=C1CSC(=S)N1N=C1CCCCCC1,nt,-1.9,13.4*,-7.6
CC(C)c1ccccc1NC(=S)N1CCN(Cc2ccc3c(c2)OCO3)CC1,48.1*,-2.6,4.2,5.3
O=c1/c(=C\c2ccc(F)cc2)sc2n1CCCN=2,3.9,-1.9,9.3*,2.8
COc1ccc(/C=N/NC(=O)CN(C2=NS(=O)(=O)c3ccccc32)c2ccccc2)cc1OC,nt,-6.0,0.9,-2.0
Cc1ccccc1OCCC(=O)Nc1cc(S(=O)(=O)N2CCOCC2)ccc1OC(C)C,nt,-39.7,nt,nt
O=C1OCC2OC(O)C(O)C(O)C2OC(=O)c2cc(O)c(O)c(O)c2-c2c(O)c(O)c3oc(=O)c4c(c(O)c(O)c5oc(=O)c2c3c54)-c2c1cc(O)c(O)c2O (configuration not stated),68.0*,nt,nt,nt
